ChEMBL document CHEMBL4038330, “Discovery of Potent Orally Active Protease-Activated Receptor 1 (PAR1) Antagonists Based on Andrographolide” (J Med Chem, 2017)

Tests used:
Cavia porcellus [1] = assay: In vivo antagonist activity at PAR1 in guinea pig assessed as inhibition of thrombin-stimulated platelet aggregation at 10 mg/kg, po pretreated for 2 hrs followed by thrombin stimulation measured after 5 mins; type: functional
[2] = test system: ADP-stimulated platelet aggregation; assay: Toxicity in guinea pig assessed as inhibition of ADP-stimulated platelet aggregation at 10 mg/kg, po pretreated for 2 hrs followed by ADP stimulation measured after 5 mins; type: organism-based, Cavia porcellus; details: in vivo
[3] = biological target: T1, Proteinase-activated receptor 1 (Homo sapiens, UniProt P25116); assay: Antagonist activity at human PAR1 expressed in HEK293 cells co-expressing Galpha15 assessed as inhibition of haTRAP-induced calcium mobilization preincubated for 15 mins followed by haTRAP addition by calcium-4 dye based FLIPR assay; type: functional, cell-based
T1 sequence (P25116 whole entry): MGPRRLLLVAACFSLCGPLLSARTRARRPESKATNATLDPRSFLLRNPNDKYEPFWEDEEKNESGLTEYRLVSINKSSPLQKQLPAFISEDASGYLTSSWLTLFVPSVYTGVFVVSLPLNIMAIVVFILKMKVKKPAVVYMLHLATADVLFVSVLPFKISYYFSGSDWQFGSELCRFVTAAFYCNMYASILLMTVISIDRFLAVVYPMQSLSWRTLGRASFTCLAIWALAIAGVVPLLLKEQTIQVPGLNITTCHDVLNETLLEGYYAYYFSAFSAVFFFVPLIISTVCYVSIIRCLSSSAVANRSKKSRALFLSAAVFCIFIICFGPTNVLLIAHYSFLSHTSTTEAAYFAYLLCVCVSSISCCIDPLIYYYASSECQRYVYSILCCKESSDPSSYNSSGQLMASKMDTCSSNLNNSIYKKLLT

[4] = test system: collagen-stimulated platelet aggregation; assay: Toxicity in guinea pig assessed as inhibition of collagen-stimulated platelet aggregation at 10 mg/kg, po pretreated for 2 hrs followed by collagen stimulation measured after 5 mins; type: organism-based, Cavia porcellus; details: in vivo
Cavia porcellus [5] = assay: In vivo antagonist activity at PAR1 in guinea pig assessed as inhibition of TRAP-stimulated platelet aggregation at 10 mg/kg, po pretreated for 2 hrs followed by TRAP stimulation measured after 5 mins; type: functional
Plasma [6] = assay: Drug metabolism in Wistar rat plasma assessed as [M0+H2O] metabolite formation at 10 mg/kg, po administered as single dose measured at 3 hrs post dose by LC-HRMS analysis; type: ADME, organism-based; details: in vivo
Procedure, shortened: (§1)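 Rats dosed orally at 10 mg/kg or 5 mg/kg. Plasma taken at 3.0 h after dosing. Parent and metabolites detected by extracted ion chromatograms.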

Plasma [7] = assay: Drug metabolism in Wistar rat plasma assessed as [M0-CH2+O] metabolite formation at 10 mg/kg, po administered as single dose measured at 3 hrs post dose by LC-HRMS analysis; type: ADME, organism-based; details: in vivo; procedure, shortened: as §1
Plasma [8] = assay: Drug metabolism in Wistar rat plasma assessed as [M0+O] metabolite formation at 10 mg/kg, po administered as single dose measured at 3 hrs post dose by LC-HRMS analysis; type: ADME, organism-based; details: in vivo; procedure, shortened: as §1
Plasma [9] = assay: Stability in Wistar rat assessed as parent compound level in plasma at 10 mg/kg, po administered as single dose measured at 3 hrs post dose by LC-HRMS analysis; type: ADME, organism-based; details: in vivo; procedure, shortened: as §1
Plasma [10] = assay: Drug metabolism in Wistar rat plasma assessed as [M0-2H] metabolite formation at 10 mg/kg, po administered as single dose measured at 3 hrs post dose by LC-HRMS analysis; type: ADME, organism-based; details: in vivo; procedure, shortened: as §1
Plasma [11] = assay: Drug metabolism in Wistar rat plasma assessed as [M0-CH2] metabolite formation at 10 mg/kg, po administered as single dose measured at 3 hrs post dose by LC-HRMS analysis; type: ADME, organism-based; details: in vivo; procedure, shortened: as §1
Plasma [12] = assay: Drug metabolism in Wistar rat plasma assessed as (1S,2S,4aS,5S,6R,8aR)-1-((E)-2-(5-(3-Fluorophenyl)pyridin-2-yl)vinyl)-6-hydroxy-5,8a-dimethyloctahydro-1H-spiro[naphthalene-2,2'-oxirane]-5-carboxylic acid metabolite formation at 10 mg/kg, po administered as single dose measured at 3 hrs post dose by LC-HRMS analysis; type: ADME, organism-based; details: in vivo; procedure, shortened: as §1
Plasma [13] = assay: Drug metabolism in Wistar rat plasma assessed as [M1-2H] metabolite formation at 10 mg/kg, po administered as single dose measured at 3 hrs post dose by LC-HRMS analysis; type: ADME, organism-based; details: in vivo; procedure, shortened: as §1
[14] = AUC (0 to infinity) in Wistar rat plasma at 10 mg/kg, po administered as single dose administered as single dose at 3 hrs post dose by LC-MS/MS analysis; type: ADME, organism-based; design: dose 10 mg/kg, route oral, time infinity
Rattus norvegicus = assay: AUC (0 to infinity) in Wistar rat assessed as (1S,2S,4aS,5S,6R,8aR)-1-((E)-2-(5-(3-Fluorophenyl)pyridin-2-yl)vinyl)-6-hydroxy-5,8a-dimethyloctahydro-1H-spiro[naphthalene-2,2'-oxirane]-5-carboxylic acid level in plasma at 10 mg/kg, po administered as single dose at 3 hrs post dose by LC-MS/MS analysis; type: ADME, organism-based; design: dose 10 mg/kg, route oral, time infinity; details: in vivo
Plasma [15] = assay: Drug metabolism in Wistar rat plasma assessed as [M1-2H+O] metabolite formation at 10 mg/kg, po administered as single dose measured at 3 hrs post dose by LC-HRMS analysis; type: ADME, organism-based; details: in vivo; procedure, shortened: as §1
Plasma [16] = assay: Drug metabolism in Wistar rat plasma assessed as [M1+O] metabolite formation at 10 mg/kg, po administered as single dose measured at 3 hrs post dose by LC-HRMS analysis; type: ADME, organism-based; details: in vivo; procedure, shortened: as §1
Plasma [17] = assay: Drug metabolism in Wistar rat plasma assessed as [M1-CH2-2H] metabolite formation at 10 mg/kg, po administered as single dose measured at 3 hrs post dose by LC-HRMS analysis; type: ADME, organism-based; details: in vivo; procedure, shortened: as §1

## CCOC(=O)N[C@@H]1CC[C@@H]2[C@@H](C1)C[C@H]1C(=O)O[C@H](C)[C@H]1[C@H]2/C=C/c1ccc(-c2cccc(F)c2)cn1 [VORAPAXAR]
Cavia porcellus [1]
  inhibition in vivo at 10 mg/kg: 93.4%
[2]
  inhibition at 5 min: 3%
[3]
  IC50: 0.064 µM
[4]
  inhibition at 5 min: 0.9%
Cavia porcellus [5]
  inhibition in vivo at 10 mg/kg: 98.3%

## C[C@]1(CO)[C@H]2CC[C@@]3(CO3)[C@@H](/C=C/c3ccc(-c4cccc(F)c4)cn3)[C@]2(C)CC[C@H]1O
Plasma [6]
  Drug metabolism: Metabolite_Detected
Plasma [7]
  Drug metabolism: Metabolite_Detected
Plasma [8]
  Drug metabolism: Metabolite_Detected
[3]
  IC50: 9.1 µM
Plasma [9]
  Stability: Unstable
Plasma [10]
  Drug metabolism: Metabolite_Detected
Plasma [11]
  Drug metabolism: Metabolite_Detected
Plasma [12]
  Drug metabolism: Metabolite_Detected

## COC(=O)[C@]1(C)[C@H](O)CC[C@@]2(C)[C@H](/C=C/c3ccc(-c4cccc(F)c4)cn3)[C@@]3(CC[C@@H]21)CO3
Plasma [13]
  Drug metabolism: Metabolite_Detected
[14]
  AUC(0-inf): 269 ng·h/mL
Rattus norvegicus
  AUC: 8.4127 µg·h/mL
[3]
  IC50: 7 µM
Plasma [9]
  Stability: Unstable
Plasma [15]
  Drug metabolism: Metabolite_Detected
Plasma [16]
  Drug metabolism: Metabolite_Detected
Plasma [12]
  Drug metabolism: Metabolite_Detected
Plasma [17]
  Drug metabolism: Metabolite_Detected
